Screening data from PubChem.
A selection: hits, their analogues and other compounds. The true share with any hit is near 3.7%.
NR3A LBD binder: modulates the human NR3A ligand-binding domain | hit rate 2.5% among 340,000 | AID 1259313 | NR3A LBD differential scanning fluorimetry, Tm shift; 0% = protein alone, 100% = glycine-bound protein | Tm shift relative to glycine control, % at 25 µM;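 active means melting temperature shift of at least 10% of the positive control shift, at one fixed dose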
MPTP block: permeability transition pore inhibition; hit rate 1.4% among 360,000; AID 602449; isolated mouse mitochondria, Ca2+ swelling absorbance, 30 min; inhibition, % at 10 µM;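 active means inhibition of 50% or more, scaled per plate between neutral and stimulator controls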;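 further: 0% = DMSO wells given calcium and 100% = 1 mM EGTA wells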
proCasp3 act: activators of human procaspase-3 | P42574 | recombinant procaspase-3 D3A, Ac-DEVD-pNA absorbance 405 nm | hit rate 0.11% among 330,000 | activation, % at 8.5 µM | AID 463141;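 active means activation above the mean of all tested compounds plus 3 SD, cut at about 21% in these data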;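 further: 0% = DMSO alone and 100% = DMSO wells spiked with extra 5 µM PC-3 D3A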
Target sequence (P42574 whole entry D9A/D28A/D175A): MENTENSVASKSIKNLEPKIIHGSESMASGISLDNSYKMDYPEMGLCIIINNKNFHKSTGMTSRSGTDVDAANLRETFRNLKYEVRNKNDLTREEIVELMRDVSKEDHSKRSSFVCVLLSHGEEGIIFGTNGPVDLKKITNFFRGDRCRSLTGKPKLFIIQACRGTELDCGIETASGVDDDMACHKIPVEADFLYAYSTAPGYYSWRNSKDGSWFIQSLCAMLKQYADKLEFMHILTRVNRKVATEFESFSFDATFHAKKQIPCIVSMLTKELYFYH
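Assay system – Procaspase-3 D3A mutant, all three cleavage aspartates alanine · Controls – DMSO-only low control, 5 µM PC-3 D3A high control · Schedule – 1 h compound preincubation, 2 h substrate hydrolysis at 25 °C · Signal – 405 nm absorbance of p-nitroaniline, reads at 0 and 120 min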
aDG glyco up: alpha-DG glycosylation activation. Pro5-aDG cells, alpha-DG glycosylation AlphaScreen (IIH6); 0% Pro5, 100% B10-LARGE cell signal. activation, % at 10 µM. hit rate 0.22% among 360,000. AID 624168;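 active means activation of at least 8% versus controls, or a plate z-score of at least 8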;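 further: Pro5 are CHO cells carrying HIG-tagged alpha-DG that lacks glycosylation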
proCasp7 act: activates human procaspase-7, counter-screen for procaspase-3 activators; P55210; recombinant procaspase-7, Ac-DEVD-pNA absorbance 405 nm; D23A/D198A/D206A triple mutant, cannot self-cleave; scale: DMSO 0, 5 µM enzyme 100; activation, % at 8.5 µM; hit rate 0.093% among 330,000; AID 463210;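 active means percent activation above the screen-wide mean plus 3 SD, cut at about 25% in these data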
Target sequence (P55210 whole entry D23A/D198A/D206A): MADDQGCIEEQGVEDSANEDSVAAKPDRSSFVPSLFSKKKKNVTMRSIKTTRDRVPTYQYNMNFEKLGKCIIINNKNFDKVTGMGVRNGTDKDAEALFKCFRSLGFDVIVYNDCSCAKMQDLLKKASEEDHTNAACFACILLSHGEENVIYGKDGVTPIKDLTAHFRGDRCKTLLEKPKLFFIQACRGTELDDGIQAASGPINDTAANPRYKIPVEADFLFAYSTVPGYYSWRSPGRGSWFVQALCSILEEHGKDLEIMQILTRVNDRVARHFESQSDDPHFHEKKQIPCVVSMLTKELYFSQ
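Assay system: Uncleavable procaspase-7 mutant enzyme / Input: 2 µM procaspase-7 mutant as dispensed / Dosing: single nominal 8.5 µM compound dose, 0.8% DMSO final / Timing: 1 h enzyme–compound preincubation and 2 h substrate reaction, both 25 °C / Detection: p-Nitroaniline absorbance at 405 nm, read at 0 and 120 min / Replication: singlicate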
MPTP counter: membrane potential counter-screen of mitochondrial pore inhibitors | AID 624504 | shares compounds with MPTP block | isolated mitochondria, Rhodamine 123 fluorescence | inhibition, % at 10 µM | hit rate 78% among 5,000; in the data active means inhibition above about 22%;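 further: 0% = DMSO vehicle and 100% = positive control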
MPTP abs DR: MPTP inhibition, dose response swelling confirmation; hit rate 58% among 780; AID 651561; shares compounds with MPTP block; IC50, µM; isolated mitochondria swelling, absorbance; in the data active means IC50 below about 20 µM
MPTP cs DR: active in counter-screen for permeability transition pore inhibitors. shares compounds with MPTP block. isolated mitochondria counterscreen, fluorescence read-out. IC50, µM. hit rate 49% among 780. AID 651564; in the data active means IC50 below about 80 µM
* hit, by the source's call; i = inactive; nt = not tested or not shown.

SMILES	NR3A LBD binder	MPTP block	proCasp3 act	aDG glyco up	proCasp7 act	MPTP counter	others
O=[N+]([O-])c1ccc(CS(=O)(=O)c2ccc(Cl)cc2)cc1	1	0	nt	0	nt	nt
S=C(Nc1ccc(Cl)cc1)c1sc(N2CCCCC2)nc1N1CCOCC1	4	3	3	-1	-8	nt
Cc1ccc(CNC(=S)NC2CCC(C(C)(C)C)CC2)cc1 (stereo unspecified)	5	51*	nt	0	nt	106*
O=C(Nc1cccc(Cl)c1)Nc1csc([N+](=O)[O-])c1	31*	72*	-5	0	4	69*
Cc1cc(C(=O)N2CCC2(C)C(=O)NS(=O)(=O)c2ccc(Cl)cc2)nn1C (stereo unspecified)	nt	0	nt	0	nt	nt
O=C(Nc1ccc([N+](=O)[O-])cc1)Nc1ccc2[nH]c(=O)[nH]c2c1	24*	82*	4	-1	2	71*
Nc1nc(-c2ccc3c(c2)OCCO3)c(CC(=O)O)s1	0	-2	nt	0	nt	nt
O=[N+]([O-])c1cc(C(F)(F)F)cc([N+](=O)[O-])c1NCCNC(=S)Nc1ccc(Cl)c(Cl)c1	26*	76*	-7	0	1	69*
Cc1ncc(C(O)c2ccccc2)n1Cc1ccccc1 (stereo unspecified)	nt	0	nt	0	nt	nt
O=[N+]([O-])c1ccccc1OCC(O)CN1CCN(CC(O)COc2ccccc2[N+](=O)[O-])CC1 (stereo unspecified)	0	-1	-5	0	2	nt
Cc1ccc(C(=O)NCC(=O)NCC(=O)OCc2ccc(Oc3ccc([N+](=O)[O-])cc3)cc2)cc1	0	51*	-3	2	4	52*
C=CCNC(=S)N/N=C/c1ccc(C(F)(F)F)cc1	-1	0	0	0	0	nt
CCN1C[C@@H]2[C@@H]3C(=O)N(C)C(=O)[C@@H]3[C@](Cc3ccccc3)(C1=O)N2C(=O)c1ccc(C(C)(C)C)cc1	0	0	nt	0	nt	nt
N#Cc1c(Cl)nsc1NC(=O)c1ccccc1	11*	78*	14	0	12	89*
CN(C)CCCNC(=S)NCC(c1ccc(Cl)cc1Cl)c1c[nH]c2ccccc12 (stereo unspecified)	-2	77*	8	0	1	-23
CCOc1ccc2nc(SCC(=O)Nc3ccc4c(c3)OCO4)sc2c1	19*	75*	4	0	3	69*
O=C(Nc1ccc([N+](=O)[O-])cc1)Nc1ccc(OC(F)F)c(Cl)c1	15*	98*	-5	-1	-4	47*
CCOc1cc(C(=O)Nc2ccc3c(c2)OCO3)ccc1OC(F)F	0	2	9	0	4	nt
CCCCNC(=O)O[C@@H]1C[C@H]2CCC(=O)N3CC[C@@H](C1)[C@@H]23	-1	-4	-2	0	9	nt
Cc1ccc(S(=O)c2ccc([N+](=O)[O-])c3nonc23)cc1 (stereo unspecified)	nt	5	nt	0	nt	nt
COCCCNc1nc(-c2ccncc2)nc2ccccc12	1	-3	-2	0	-7	nt
CCN(C[C@H]1N[C@@](Cc2ccccc2)(C(=O)OC)[C@H]2C(=O)N(C)C(=O)[C@@H]12)C(=O)COc1ccccc1	-1	0	3	0	0	nt
CCN(CC)CCCNc1nc2ccccc2c2[nH]c3ccc(OC)cc3c12	0	4	nt	-1	nt	nt
N=C1S/C(=C\c2cn[nH]c2-c2ccc(F)cc2)C(=O)N1c1ccccc1F	6	-2	-3	0	-3	nt
N#C/C(=C/c1ccc(Sc2nc3ccccc3[nH]2)o1)c1cccc(F)c1	0	85*	-12	0	-11	87*
SMILES	NR3A LBD binder	MPTP block	proCasp3 act	aDG glyco up	proCasp7 act	MPTP counter	others
O=C(NCCc1ccccc1)Nc1nnc([C@@H]2C[C@H](O)[C@@H](CO)O2)s1	nt	-1	nt	0	nt	nt
Cc1cccc(CN2CCN(C3CN(C4CCCCC4)S(=O)(=O)C3)CC2)c1 (stereo unspecified)	nt	0	nt	0	nt	nt
CCOC(=O)c1c(C)[nH]c(C(=O)OCC(=O)Nc2ccc(Cl)cn2)c1C	1	1	-6	0	16	nt
C=CCOC(=O)C1=C(C)NC(SCC(=O)Nc2ccc(C)c(Cl)c2)=C(C#N)C1c1ccco1 (stereo unspecified)	20*	72*	-3	2	-9	77*
O=C1NC(=S)NC1=Cc1ccc(Cl)cc1Cl	-6	2	nt	0	nt	nt
CC(C)(C)OC(=O)N1CCCC(C(=O)Nc2ccc(C(=O)NC3CC3)cc2)C1 (stereo unspecified)	1	168*	nt	0	nt	3	MPTP abs DR=>100;MPTP cs DR=>80
NS(=O)(=O)c1ccc(NC(=O)CSc2nc3c(cnn3-c3ccccn3)c(=O)[nH]2)cc1	3	-2	nt	0	nt	nt
O=C(Nc1cccc([N+](=O)[O-])c1)Nc1cccs1	19*	89*	7	2	-4	85*
COc1ccc(S(=O)(=O)N2CCCC(C(=O)N3CCN(Cc4ccccc4)CC3)C2)cc1Cl (stereo unspecified)	nt	0	nt	1	nt	nt
CCCCN(CCCC)CC(O)CN(c1cc([N+](=O)[O-])ccc1OC)S(=O)(=O)c1ccccc1 (stereo unspecified)	-8	76*	9	0	1	-8	MPTP abs DR=>100;MPTP cs DR=57*
COc1cc(NC(=O)CSCC(=O)Nc2cccc(C(F)(F)F)c2)c(Cl)cc1Cl	5	58*	-1	1	-1	63*
O=C(CSCc1ccc(Br)cc1)Nc1ccc(S(=O)(=O)N2CCOCC2)cc1	-8	-1	7	0	-5	nt
COc1cc(CSc2nnnn2-c2ccc(C)cc2)cc(OC)c1OC	-4	92*	1	3	8	89*
O=C(CSc1ccc(F)cc1)Nc1ccc(Br)cc1	-3	58*	-9	0	4	67*
COc1ccccc1OCCSc1nc2ccccc2n1CC(=O)O	nt	-2	nt	0	nt	nt
C/C(N)=C(/C#N)C(=O)CSc1nnc(SCc2ccc(Cl)cc2)s1	1	1	11	2	6	nt
CC(C)N(C(=O)/C=C/c1cccc([N+](=O)[O-])c1)C(C)C	-1	-1	0	0	2	nt
CCOC(=O)/C(C#N)=N/Nc1ccc(S(=O)(=O)N2CCc3ccccc32)cc1	24*	89*	2	0	-12	89*
